Source: ChEMBL document CHEMBL5724801, “EUbOPEN Chemogenomics Library - Multiplex” (2024)
Several values for one entry are separate records, joined by “and”; a condition that tells them apart may be missing. Equal values may be shown once.

Test system: HEK-293T
Assay: Multiplex assay against HEK293T
Assay type: toxicity, cell-based
Conditions: human
How it was run: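 Phenotypes for tubulin, mitochondrial mass and membrane permeability are expressed as per cents of healthy-nucleus cells. Cells were stained live at seeding with Hoechst33342, BioTracker Green Microtubule Cytoskeleton Dye, MitoTracker Red and Annexin V Alexa Fluor 680, then imaged after compound addition on a CQ1 microscope at 37°C and 5% CO2. Machine-learning gating in CellPathfinder separated Hoechst high-intensity objects from normal cells, divided normal cells by nuclear state (healthy, pyknosed, fragmented) and divided pyknosed cells into mitotic or apoptotic.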

[1] = 12 h, 1 µM, compound concentration 1 uM
[2] = 12 h, 10 µM, compound concentration 10 uM
[3] = 24 h, 1 µM, compound concentration 1 uM
[4] = 24 h, 10 µM, compound concentration 10 uM
[5] = 48 h, 1 µM, compound concentration 1 uM
[6] = 48 h, 10 µM, compound concentration 10 uM

SMILES: CC(C)(C)c1ccc(CSc2cnn(C(C)(C)C)c(=O)c2Cl)cc1 [PYRIDABEN]
- Population Apoptotic (%) [1]: 51% and 28%
- Population Fragmented Nuclei (%) [1]: 7% and 6%
- Population Healthy Nuclei (%) [1]: 78% and 83%
- Population Hoechst High Intensity Objects (%) [1]: 12% and 8%
- Population Membrane Permeable-Phenotype (%) [1]: 0%
- Population Mitochondria Different-Phenotype (%) [1]: 51% and 63%
- Population Mitotic Cells (%) [1]: 48% and 71%
- Population Normal (%) [1]: 87% and 91%
- Population Pyknosed Nuclei (%) [1]: 14% and 10%
- Population Tubulin-Different-Phenotype (%) [1]: 34% and 30%
- Total Cell Count [1]: 299 and 306
- Population Apoptotic (%) [2]: 56% and 62%
- Population Fragmented Nuclei (%) [2]: 6% and 8%
- Population Healthy Nuclei (%) [2]: 77% and 74%
- Population Hoechst High Intensity Objects (%) [2]: 11% and 17%
- Population Membrane Permeable-Phenotype (%) [2]: 0%
- Population Mitochondria Different-Phenotype (%) [2]: 75% and 81%
- Population Mitotic Cells (%) [2]: 44% and 37%
- Population Normal (%) [2]: 88% and 82%
- Population Pyknosed Nuclei (%) [2]: 15% and 16%
- Population Tubulin-Different-Phenotype (%) [2]: 55% and 38%
- Total Cell Count [2]: 359 and 236
- Population Apoptotic (%) [3]: 33% and 35%
- Population Fragmented Nuclei (%) [3]: 7%
- Population Healthy Nuclei (%) [3]: 80% and 83%
- Population Hoechst High Intensity Objects (%) [3]: 9% and 8%
- Population Membrane Permeable-Phenotype (%) [3]: 0%
- Population Mitochondria Different-Phenotype (%) [3]: 37% and 43%
- Population Mitotic Cells (%) [3]: 66% and 64%
- Population Normal (%) [3]: 90% and 91%
- Population Pyknosed Nuclei (%) [3]: 11% and 8%
- Population Tubulin-Different-Phenotype (%) [3]: 27% and 22%
- Total Cell Count [3]: 373 and 370
- Population Apoptotic (%) [4]: 44% and 46%
- Population Fragmented Nuclei (%) [4]: 7% and 8%
- Population Healthy Nuclei (%) [4]: 79% and 70%
- Population Hoechst High Intensity Objects (%) [4]: 10% and 23%
- Population Membrane Permeable-Phenotype (%) [4]: 0%
- Population Mitochondria Different-Phenotype (%) [4]: 68% and 65%
- Population Mitotic Cells (%) [4]: 55% and 53%
- Population Normal (%) [4]: 89% and 76%
- Population Pyknosed Nuclei (%) [4]: 12% and 21%
- Population Tubulin-Different-Phenotype (%) [4]: 52% and 25%
- Total Cell Count [4]: 386 and 252
- Population Apoptotic (%) [5]: 19% and 30%
- Population Fragmented Nuclei (%) [5]: 11% and 9%
- Population Healthy Nuclei (%) [5]: 80% and 84%
- Population Hoechst High Intensity Objects (%) [5]: 5% and 4%
- Population Membrane Permeable-Phenotype (%) [5]: 0%
- Population Mitochondria Different-Phenotype (%) [5]: 25% and 21%
- Population Mitotic Cells (%) [5]: 80% and 69%
- Population Normal (%) [5]: 94% and 95%
- Population Pyknosed Nuclei (%) [5]: 7% and 6%
- Population Tubulin-Different-Phenotype (%) [5]: 14% and 13%
- Total Cell Count [5]: 585 and 522
- Population Apoptotic (%) [6]: 48% and 64%
- Population Fragmented Nuclei (%) [6]: 8% and 13%
- Population Healthy Nuclei (%) [6]: 79% and 71%
- Population Hoechst High Intensity Objects (%) [6]: 11% and 14%
- Population Membrane Permeable-Phenotype (%) [6]: 0%
- Population Mitochondria Different-Phenotype (%) [6]: 59% and 48%
- Population Mitotic Cells (%) [6]: 51% and 35%
- Population Normal (%) [6]: 88% and 85%
- Population Pyknosed Nuclei (%) [6]: 12% and 14%
- Population Tubulin-Different-Phenotype (%) [6]: 43% and 28%
- Total Cell Count [6]: 424 and 290
